Experimental data as given in ChEMBL document CHEMBL4732095, “Novel naphthylamide derivatives as dual-target antifungal inhibitors: Design, synthesis and biological evaluation” (Eur J Med Chem, 2021).
The source made the active and inactive calls. The calls are words filed in the database; no cut-off is given here.

Key:
Pichia kudriavzevii = test: Antifungal activity against Candida krusei ATCC 6258 assessed as inhibition of microbial growth by NCCLS protocol based method; format: functional
How it was run: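 Broth MIC50 determined following NCCLS guidelines in Sabouraud medium, with fungal suspension in 24-well format. Compound tested at 0.0625, 0.125, 0.5, 1, 2, 4, 8 and 16 μg/mL. Plates cultured statically at 35 °C. MIC50 is the lowest concentration giving 50% growth inhibition. Naftifine and fluconazole served as positive controls.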

Candida albicans [1] = test: Antifungal activity against fluconazole-resistant Candida albicans 17# assessed as inhibition of microbial growth by NCCLS protocol based method; format: functional
Candida albicans [2] = test: Antifungal activity against fluconazole-resistant Candida albicans 632 assessed as inhibition of microbial growth by NCCLS protocol based method; format: functional
Candida albicans [3] = test: Antifungal activity against fluconazole-resistant Candida albicans 904 assessed as inhibition of microbial growth by NCCLS protocol based method; format: functional
Candida albicans [4] = test: Antifungal activity against Candida albicans ATCC SC5314 assessed as decrease in fungal cell density at 10 nM/mL by polarizing microscopy; format: functional, organism-based; settings: dose 10.0 nmol/ml
How it was run: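 C. albicans ATCC SC5314 observed by polarizing microscopy over treatment time. Untreated, fluconazole- and naftifine-treated control groups were included. Cell density, dividing cells and cell fracture were assessed, with cell counts taken per field.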

Candida albicans [5] = test: Antifungal activity against Candida albicans ATCC SC5314 assessed as reduction in survival rate of fungal cells (reference value: 97%); format: functional
Candida albicans SC5314 [6] = test: Inhibition of SE/CYP51 in Candida albicans ATCC SC5314 assessed as squalene level at 0.5 ug/ml incubated for 48 hrs by LC/MS analysis; set-up: scale not given: the % may be the effect or the level left; settings: dose 0.5 µg/ml
How it was run: (§1)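 C. albicans SC5314 cells exposed to compound at 0.125, 0.5 or 4 μg/mL for 48 h, alongside untreated, fluconazole and naftifine controls. Sterols (ergosterol, squalene, lanosterol, eburicol, unknown) analysed by LC-MS. Each component expressed as percentage of total sterols from peak area ratios.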

Candida albicans SC5314 [7] = test: Inhibition of SE/CYP51 in Candida albicans ATCC SC5314 assessed as lanosterol level at 0.5 ug/ml incubated for 48 hrs by LC/MS analysis; set-up: scale not given: the % may be the effect or the level left; settings: dose 0.5 µg/ml; how it was run: as §1
Candida albicans SC5314 [8] = test: Inhibition of SE/CYP51 in Candida albicans ATCC SC5314 assessed as eburicol level at […] ug/ml incubated for 48 hrs by LC/MS analysis (reference value: 1.4 %); set-up: scale not given: the % may be the effect or the level left; settings: dose 0.125 µg/ml
[9] = Inhibition of Candida albicans ATCC SC5314 SE incubated for 30 mins by spectrophotometric method
How it was run: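 Enzymes (SE, CYP51) extracted from C. albicans SC5314 using kits. 50 µg enzyme incubated with varying compound concentrations for 30 min at 37 °C in Tris pH 7.4, KCl, MgCl2, 2 mM NADPH, with squalene or eburicol as substrate. Reaction stopped with acetonitrile and centrifuged. Eburicol consumption (CYP51) read by HPLC. Squalene, after sulfuric acid/formaldehyde derivatization, read at 400 nm (SE). IC50 reported.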

[10] = Toxicity in mouse infected with Candida albicans SC5314 assessed as change in body weight administered via abdomen for 7 days; settings: in vivo, ip, 168 h, time 7 day
How it was run: (§2)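 Mice infected with C. albicans SC5314 by subcutaneous abdominal injection, then randomized into saline, and two compound-treated groups. Treatment given by abdominal injection for 7 days, with body weight monitored. Heart, liver, spleen, lung, kidney and infected abdominal tissue harvested for H&E histology.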

Candida albicans [11] = test: In vivo antifungal activity against Candida albicans SC5314 infected in mouse assessed as uniform cell distribution injected via abdomen for 7 days by H and E staining based histological analysis; format: functional, organism-based; settings: time 7.0 day; how it was run: as §2
[12] = Toxicity in mouse infected with Candida albicans SC5314 assessed as change in heart morphology administered via abdomen for 7 days by H and E staining based histological analysis; settings: in vivo, ip, 168 h, time 7 day; how it was run: as §2
[13] = Toxicity in mouse infected with Candida albicans SC5314 assessed as change in lung morphology administered via abdomen for 7 days by H and E staining based histological analysis; settings: in vivo, ip, 168 h, time 7 day; how it was run: as §2
[14] = target: Lanosterol 14-alpha demethylase (Candida albicans (strain SC5314 / ATCC MYA-2876) (Yeast), UniProt P10613); test: Inhibition of Candida albicans ATCC SC5314 CYP51 incubated for 30 mins by HPLC method
Lanosterol 14-alpha demethylase, sequence (P10613 whole entry): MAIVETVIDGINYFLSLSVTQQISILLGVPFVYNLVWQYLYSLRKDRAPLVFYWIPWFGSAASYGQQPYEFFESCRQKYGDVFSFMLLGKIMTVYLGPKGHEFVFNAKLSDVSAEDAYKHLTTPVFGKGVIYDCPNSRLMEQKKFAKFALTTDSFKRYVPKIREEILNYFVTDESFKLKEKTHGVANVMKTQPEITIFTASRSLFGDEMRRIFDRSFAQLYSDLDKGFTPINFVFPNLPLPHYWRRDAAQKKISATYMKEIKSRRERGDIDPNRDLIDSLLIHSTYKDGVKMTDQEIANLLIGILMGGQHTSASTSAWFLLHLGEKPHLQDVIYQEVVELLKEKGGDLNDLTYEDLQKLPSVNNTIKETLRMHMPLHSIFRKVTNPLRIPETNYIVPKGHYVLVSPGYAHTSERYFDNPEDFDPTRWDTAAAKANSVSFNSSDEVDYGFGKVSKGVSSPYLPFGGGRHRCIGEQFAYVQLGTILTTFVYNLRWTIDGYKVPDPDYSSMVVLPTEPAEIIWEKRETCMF

Candida albicans [15] = test: Antifungal activity against Candida albicans ATCC SC5314 assessed as disappearance of fungal cell boundaries at 4 ug/ml incubated for 72 hrs by TEM analysis; format: functional, organism-based; settings: dose 4.0 µg/ml
How it was run: (§3)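 C. albicans SC5314 suspension prepared per NCCLS protocol, exposed to compound at 4 μg/mL and incubated at 35 °C. Sampled at 72 h and 144 h, with a 0 h reference. Samples fixed at 4 °C in 3% glutaraldehyde, washed in PBS, stained with uranium/osmium for 30 min, and imaged by transmission electron microscopy.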

Candida albicans [16] = test: Antifungal activity against Candida albicans ATCC SC5314 assessed as irregular cell structure at 4 ug/ml incubated for 72 hrs by TEM analysis; format: functional, organism-based; settings: dose 4.0 µg/ml; how it was run: as §3
Candida albicans [17] = test: Antifungal activity against Candida albicans ATCC SC5314 assessed as edema cavitation at 4 ug/ml incubated for 72 hrs by TEM analysis; format: functional, organism-based; settings: dose 4.0 µg/ml; how it was run: as §3
Candida albicans [18] = test: Antifungal activity against Candida albicans ATCC SC5314 assessed as appearance of disordered ridge arrangement in cytoplasm at 4 ug/ml incubated for 72 hrs by TEM analysis; format: functional, organism-based; settings: dose 4.0 µg/ml; how it was run: as §3
Candida albicans [19] = test: Antifungal activity against Candida albicans ATCC SC5314 assessed as exfoliation of rough ER particles at 4 ug/ml incubated for 72 hrs by TEM analysis; format: functional, organism-based; settings: dose 4.0 µg/ml; how it was run: as §3
Candida albicans [20] = test: Antifungal activity against Candida albicans ATCC SC5314 assessed as cracked fungal cells at 4 ug/ml incubated for 144 hrs by TEM analysis; format: functional, organism-based; settings: dose 4.0 µg/ml; how it was run: as §3

Structure (SMILES)	MIC50 (Pichia kudriavzevii)	MIC50 (Candida albicans [1])	MIC50 (Candida albicans [2])	MIC50 (Candida albicans [3])	Activity (Candida albicans [4])	Activity (Candida albicans [5])	Activity (Candida albicans SC5314 [6])	Activity (Candida albicans SC5314 [7])	Activity (Candida albicans SC5314 [8])	IC50 [9]	Activity [10]	Activity (Candida albicans [11])	Activity [12]	Activity [13]	IC50 [14]	further results
O=C(NC(Cn1ccnc1)C(=O)NCc1ccncc1)c1ccc2ccccc2c1 (stereo unspecified)	0.25 µg/mL	4 µg/mL	8 µg/mL	> 16 µg/mL	Active	16%	14.5%	7.2%	13.6%	685 nM	Non-Toxic	Active	Non-Toxic	Non-Toxic	1150 nM	–
CC(NC(=O)c1cccc2ccccc12)C(=O)NC(Cn1ccnc1)C(=O)c1ccccc1 (stereo unspecified)	0.25 µg/mL	2 µg/mL	8 µg/mL	4 µg/mL	Active	11%	21.6%	8.7%	17.5%	961 nM	Non-Toxic	Active	Non-Toxic	Non-Toxic	537 nM	Activity (Candida albicans [15]): Active; Activity (Candida albicans [16]): Active; Activity (Candida albicans [17]): Active; Activity (Candida albicans [18]): Active; Activity (Candida albicans [19]): Active; Activity (Candida albicans [20]): Active
